Shown are actives, neighbours in structure and some others; about 1.2% of the full set was active somewhere.
procasp3 activ = activates human procaspase-3. P42574. recombinant procaspase-3 D3A, Ac-DEVD-pNA absorbance 405 nm. activation, % at 8.5 µM. 0.11% of 330,000 active. AID 463141;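 active = activation above the mean of all tested compounds plus 3 SD, cut at about 21% in these data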
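Assay system: Autoprocessing-dead procaspase-3 D3A mutant enzyme; also added: Ac-DEVD-pNA; doses: one concentration, 8.5 µM nominal, 0.8% DMSO; times: 1 h compound preincubation, 2 h substrate hydrolysis at 25 °C; technique: 405 nm absorbance of p-nitroaniline, reads at 0 and 120 min; measure: % activation between DMSO and enzyme-spiked controls; repeats: single replicate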
LANA-H2B inh = blocks KSHV LANA binding to histone H2A/H2B; cell-free LANA-H2A/H2B peptide, fluorescence polarization; inhibition, % (test concentration not listed); Q9QR71; 0.6% of 320,000 active; AID 2629; in the data active = inhibition mostly above about 10%, no sharp cut-off; inactive = mostly below about 6.7%
procasp7 counter = counter-screen for procaspase-3 activators: activators of human procaspase-7; P55210; recombinant procaspase-7, Ac-DEVD-pNA absorbance 405 nm; D23A/D198A/D206A triple mutant, cannot self-cleave; scale: DMSO 0, 5 µM enzyme 100; activation, % at 8.5 µM; 0.093% of 330,000 active; AID 463210;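 active = percent activation above the screen-wide mean plus 3 SD, cut at about 25% in these data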
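Assay system: Uncleavable procaspase-7 mutant enzyme | Input: 2 µM procaspase-7 mutant as dispensed | Timing: 1 h compound preincubation, 2 h substrate cleavage, 25 °C | Repeats: One well per compound | Control set: DMSO wells as 0%, DMSO with 5 µM added PC-7 as 100% | Technique: Epi-absorbance of released pNA at 405 nm, two timepoints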
CR mimetic SO = yeast age-related superoxide inhibition as caloric restriction mimetic; S. cerevisiae aged cells, superoxide DHE fluorescence; stronger effect = lower value; superoxide response (% of plate mean), % at 10 µM; 0.18% of 330,000 active; AID 2690;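 active = superoxide response under a set limit, about three screen SD below normal, cut at about 65% in these data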;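 also: yeast aged for seven days with compound at 30 °C before DHE staining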
ASAP1 inh = ASAP1 ArfGAP inhibition; Q9ULH1; ASAP1-stimulated ARF1 GTP hydrolysis, GDP FP detection; inhibition, % at 16.5 µM; 0.19% of 360,000 active; in the data active = inhibition above about 25%
Target sequence (Q9ULH1 325-724 limits assumed): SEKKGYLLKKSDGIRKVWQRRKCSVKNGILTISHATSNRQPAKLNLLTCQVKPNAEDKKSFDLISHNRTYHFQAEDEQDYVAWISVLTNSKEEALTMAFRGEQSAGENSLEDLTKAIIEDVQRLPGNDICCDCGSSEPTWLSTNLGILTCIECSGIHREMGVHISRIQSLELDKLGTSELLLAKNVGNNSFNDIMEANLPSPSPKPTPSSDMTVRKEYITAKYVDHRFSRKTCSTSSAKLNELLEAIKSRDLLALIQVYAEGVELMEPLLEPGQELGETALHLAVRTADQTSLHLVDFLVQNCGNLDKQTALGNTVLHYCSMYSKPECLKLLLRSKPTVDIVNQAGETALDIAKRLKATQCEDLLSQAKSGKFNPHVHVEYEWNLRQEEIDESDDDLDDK
ARFGAP1 inh = rat ARFGAP1 inhibition; Arfgap1-stimulated ARF1 GTP hydrolysis, GDP FP detection; inhibition, % at 16.5 µM; 0.26% of 360,000 active; AID 651572;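 active = inhibition above a per-plate limit, mean inhibition of low control wells plus 3 SD, cut at about 25% in these data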
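Assay system: purified rat His6-Arfgap1 residues 1-136 (GAP domain); Reagent: human Δ17 ARF1 bound to GTP; Dosing: 16.5 µM single point, 1.26% DMSO; Times: GTP hydrolysis reaction 2 h at 25 °C; Signal: FP, GDP Alexa 633 tracer displaced from anti-GDP antibody, 620/688 nm; Measure: % inhibition from polarization.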
Superoxide pick = confirmation of caloric restriction mimetics inhibiting yeast age-related superoxide; shares compounds with CR mimetic SO; S. cerevisiae aging, superoxide DHE fluorescence; stronger effect = lower value; superoxide response (% of plate), % at 10 µM; AID 434994; 1% of 850 active;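 active = superoxide signal below 65% of the plate average of sample wells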;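 also: cells aged with compound for 7 days at 30 degrees C before staining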
DHE counter = counter-screen for compounds affecting DHE oxidation and fluorescence in yeast; AID 435000; 850 tested, under 10 active; S. cerevisiae BY4741, flow cytometry; stronger effect = lower value; fluorescence response, % at 10 µM; shares compounds with CR mimetic SO;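 active = fluorescence response below 15%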;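 also: lower means stronger quenching of DHE signal or ROS scavenging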
A number is an active result; i = inactive; nt = no result shown.

SMILES	procasp3 activ	LANA-H2B inh	procasp7 counter	CR mimetic SO	ASAP1 inh	ARFGAP1 inh	Superoxide pick	DHE counter
Cn1c(=O)c2c(nc(CN3CCOCC3)n2CCN2CCOCC2)n(C)c1=O	i	i	i	60	nt	nt	i	i
CCOC(=O)c1cc2c(ccn2-c2ccc(F)cc2)n1CC(=O)NC(C)(C)C	i	i	i	i	nt	nt	nt	nt
O=C(CNC(=O)N1CC(=O)Nc2ccccc21)NCc1ccc(F)cc1	nt	nt	nt	nt	i	i	nt	nt
CNC(=O)c1cc(Nc2nnc(-c3ccc(C)c(S(N)(=O)=O)c3)c3ccccc23)ccc1OC	i	i	i	58	i	i	i	i
COc1ccc(NC(=O)Cn2c3ccc(OC)cc3c3nc4n(c(=O)c32)CCS4)cc1	i	i	i	i	i	i	nt	nt
Cc1ccc(-n2nnc(-c3ccnc4ccccc34)n2)cc1	i	i	i	i	i	i	nt	nt
CC(C)=CC(=O)Nc1nnc(-c2ccccc2C)s1	i	i	i	i	i	i	nt	nt
CN1CC(=O)Nc2ccc(Br)cc2C1=O	i	i	i	65	i	i	i	i
O=C(Cn1cc(C(=O)C2CC2)c2ccccc21)Nc1ccc(F)cc1	i	i	i	i	i	i	nt	nt
CCN(C[C@H]1N[C@@](CC)(C(=O)OC)[C@H]2C(=O)N(Cc3ccccc3)C(=O)[C@@H]12)S(=O)(=O)c1ccc(-c2ccccc2)cc1	i	i	i	i	i	i	nt	nt
CC1=NN(Cc2c(C)nn(Cc3ccccc3)c2C)C(C)(C)C1	i	i	i	i	i	i	nt	nt
COC(=O)[C@]12C[C@H](CC(=O)NCc3cccc(C(F)(F)F)c3)C(=O)N(Cc3ccccc3)C1=C[C@H](C1CCCC1)O[C@@H]2C	nt	nt	nt	nt	i	i	nt	nt
CC(C)Oc1ccc(F)cc1-c1cc(C(=O)Nc2ccc(C(C)(C)C)cc2)[nH]n1	nt	nt	nt	nt	i	i	nt	nt
O=C(CN1CCN(CC(=O)Nc2ccccc2C(F)(F)F)CC1)Nc1ccccc1F	i	i	i	i	i	i	nt	nt
C[C@H]1[C@H](c2ccccc2)Oc2ccc(Cl)cc2S(=O)(=O)N1C[C@@H]1CCCN1C(=O)OC(C)(C)C	nt	nt	nt	nt	i	i	nt	nt
O=C(CSc1n[nH]c(-c2ccncc2)n1)Nc1ccccc1	i	i	i	i	i	i	nt	nt
COC(=O)c1cccc(NC2CC(=O)N(c3ccc(OC)c(OC)c3)C2=O)c1 (stereo not drawn)	i	i	i	62	i	i	i	i
Cc1nc2ccc(NC(=O)c3nn(CC(C)C)c(=O)c4ccccc34)cc2s1	i	i	i	57	i	i	i	i
C=CCn1c2ccccc2c2nnc(SCCN3CCCCC3)nc21	i	i	i	i	i	i	nt	nt
C=CCOC(=O)C1=C(C)NC(=O)NC1c1ccc(O)cc1 (stereo not drawn)	nt	i	nt	i	i	i	nt	nt
Cc1nn(C)c(Cl)c1C(=O)NCC(=O)Nc1ccc(C(C)C)cc1	i	i	i	i	i	i	nt	nt
CCN(CC)C(=O)CSC1=Nc2ccccc2C2=NC(Cc3c[nH]c4ccccc34)C(=O)N12 (stereo not drawn)	i	i	i	65	i	i	i	i
Cc1ccc(-c2nnc(Nc3ccc(C(N)=O)cc3)c3ccccc23)cc1S(=O)(=O)NCC1CCCO1 (stereo not drawn)	i	i	i	i	i	i	i	i
O=C(NC(=S)NNC(=O)c1ccccc1O)c1ccco1	i	i	i	57	i	i	i	i
CCOC(=O)c1ccc(NC(=O)CSc2ccc(-c3ccccn3)nn2)cc1	i	i	i	i	i	i	i	i
CCCCCCCCN1C(=O)[C@@H](CC(=O)NCCCN2CCCC2=O)C[C@@]2(C(=O)OC)C1=C[C@H](C(C)(C)C)O[C@@H]2C	nt	nt	nt	nt	i	i	nt	nt
COC(=O)[C@]12C[C@H](CC(=O)N3CCN(C(=O)c4ccco4)CC3)C(=O)N(CCC3=CCCCC3)C1=C[C@H](C(C)(C)C)O[C@@H]2C	nt	nt	nt	nt	i	i	nt	nt
